Results as given in ChEMBL document CHEMBL2157935, “Synthesis and properties of cationic 2'-O-[N-(4-aminobutyl)carbamoyl] modified oligonucleotides” (Bioorg Med Chem Lett, 2012).

Columns and labels:
Nucleic Acid [1] = test: Binding affinity to RNA 3'-CAUGGAAAGGCC-5' assessed as melting temperature; assay type: nucleic-acid assay
Nucleic Acid [2] = test: Binding affinity to RNA 3'-CAUGGAAAGGCC-5' assessed as change in melting temperature; assay type: nucleic-acid assay
Nucleic Acid [3] = test: Binding affinity to RNA 3'-CAUGGUAAGGCC-5' assessed as melting temperature; assay type: nucleic-acid assay
Nucleic Acid [4] = test: Binding affinity to RNA 3'-CAUGGGAAGGCC-5' assessed as melting temperature; assay type: nucleic-acid assay
Nucleic Acid [5] = test: Binding affinity to RNA 3'-CAUGGCAAGGCC-5' assessed as melting temperature; assay type: nucleic-acid assay
[6] = Chemical stability in presence of snake venom phosphodiesterase at 50 uM and pH 8.4; assay type: physicochemical; conditions: buffer
Procedure, shortened: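 Oligonucleotides (50 μM) incubated at 37 °C in 50 mM Tris-HCl (pH 8.5) with 72 mM NaCl, 14 mM MgCl2 and 2.5 × 10^-4 U/ml snake venom phosphodiesterase; hydrolysis followed over time.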

**Q.** For `CO[C@@H]1[C@H](OP(=O)(O)OC[C@H]2O[C@@H](n3ccc(=O)[nH]c3=O)[C@H](OC(=O)NCCCCN)[C@@H]2OP(=O)(O)OC[C@H]2O[C@@H](n3ccc(=O)[nH]c3=O)[C@H](OC)[C@@H]2OP(=O)(O)OC[C@H]2O[C@@H](n3ccc(=O)[nH]c3=O)[C@H](OC(=O)NCCCCN)[C@@H]2OP(=O)(O)OC[C@H]2O[C@@H](n3ccc(N)nc3=O)[C@H](OC)[C@@H]2OP(=O)(O)OC[C@H]2O[C@@H](n3ccc(N)nc3=O)[C@H](OC)[C@@H]2OP(=O)(O)OC[C@H]2O[C@@H](n3cnc4c(=O)[nH]c(N)nc43)[C@H](OC)[C@@H]2OP(=O)(O)OC[C@H]2O[C@@H](n3cnc4c(=O)[nH]c(N)nc43)[C@H](OC)[C@@H]2O)[C@@H](COP(=O)(O)O[C@H]2[C@@H](OC)[C@H](n3ccc(N)nc3=O)O[C@@H]2COP(=O)(O)O[C@H]2[C@@H](OC)[C@H](n3cnc4c(N)ncnc43)O[C@@H]2COP(=O)(O)O[C@H]2[C@@H](OC)[C@H](n3ccc(=O)[nH]c3=O)O[C@@H]2COP(=O)(O)O[C@H]2[C@@H](OC)[C@H](n3cnc4c(=O)[nH]c(N)nc43)O[C@@H]2CO)O[C@H]1n1ccc(N)nc1=O`, which Tm (Nucleic Acid [1]) is on record?
**A.** Its Tm is 61 °C.

**Q.** What about the ΔTm (Nucleic Acid [2]) of the same compound?
**A.** The ΔTm was 18 °C.

**Q.** For `CO[C@@H]1[C@H](OP(=O)(O)OC[C@H]2O[C@@H](n3ccc(=O)[nH]c3=O)[C@H](OC)[C@@H]2OP(=O)(O)OC[C@H]2O[C@@H](n3ccc(=O)[nH]c3=O)[C@H](OC)[C@@H]2OP(=O)(O)OC[C@H]2O[C@@H](n3ccc(=O)[nH]c3=O)[C@H](OC(N)=O)[C@@H]2OP(=O)(O)OC[C@H]2O[C@@H](n3ccc(N)nc3=O)[C@H](OC)[C@@H]2OP(=O)(O)OC[C@H]2O[C@@H](n3ccc(N)nc3=O)[C@H](OC)[C@@H]2OP(=O)(O)OC[C@H]2O[C@@H](n3cnc4c(=O)[nH]c(N)nc43)[C@H](OC)[C@@H]2OP(=O)(O)OC[C@H]2O[C@@H](n3cnc4c(=O)[nH]c(N)nc43)[C@H](OC)[C@@H]2O)[C@@H](COP(=O)(O)O[C@H]2[C@@H](OC)[C@H](n3ccc(N)nc3=O)O[C@@H]2COP(=O)(O)O[C@H]2[C@@H](OC)[C@H](n3cnc4c(N)ncnc43)O[C@@H]2COP(=O)(O)O[C@H]2[C@@H](OC(N)=O)[C@H](n3ccc(=O)[nH]c3=O)O[C@@H]2COP(=O)(O)O[C@H]2[C@@H](OC)[C@H](n3cnc4c(=O)[nH]c(N)nc43)O[C@@H]2CO)O[C@H]1n1ccc(N)nc1=O`, which Tm (Nucleic Acid [1]) is on record?
**A.** The Tm was 47 °C.

**Q.** For `CO[C@@H]1[C@H](OP(=O)(O)OC[C@H]2O[C@@H](n3ccc(=O)[nH]c3=O)[C@H](OC)[C@@H]2OP(=O)(O)OC[C@H]2O[C@@H](n3ccc(=O)[nH]c3=O)[C@H](OC)[C@@H]2OP(=O)(O)OC[C@H]2O[C@@H](n3ccc(=O)[nH]c3=O)[C@H](OC)[C@@H]2OP(=O)(O)OC[C@H]2O[C@@H](n3ccc(N)nc3=O)[C@H](OC)[C@@H]2OP(=O)(O)OC[C@H]2O[C@@H](n3ccc(N)nc3=O)[C@H](OC)[C@@H]2OP(=O)(O)OC[C@H]2O[C@@H](n3cnc4c(=O)[nH]c(N)nc43)[C@H](OC)[C@@H]2OP(=O)(O)OC[C@H]2O[C@@H](n3cnc4c(=O)[nH]c(N)nc43)[C@H](OC)[C@@H]2O)[C@@H](COP(=O)(O)O[C@H]2[C@@H](OC)[C@H](n3ccc(N)nc3=O)O[C@@H]2COP(=O)(O)O[C@H]2[C@@H](OC)[C@H](n3cnc4c(N)ncnc43)O[C@@H]2COP(=O)(O)O[C@H]2[C@@H](OC)[C@H](n3ccc(=O)[nH]c3=O)O[C@@H]2COP(=O)(O)O[C@H]2[C@@H](OC)[C@H](n3cnc4c(=O)[nH]c(N)nc43)O[C@@H]2CO)O[C@H]1n1ccc(N)nc1=O`, which Tm (Nucleic Acid [3]) is on record?
**A.** The Tm was 58 °C.

**Q.** And the Tm (Nucleic Acid [4])?
**A.** The Tm was 63 °C.

**Q.** What about the Tm (Nucleic Acid [5]) of the same compound?
**A.** Its Tm is 57 °C.

**Q.** Which Tm (Nucleic Acid [1]) does the source give for `CO[C@@H]1[C@H](OP(=O)(O)OC[C@H]2O[C@@H](n3ccc(=O)[nH]c3=O)[C@H](OC(=O)NCCCCN)[C@@H]2OP(=O)(O)OC[C@H]2O[C@@H](n3ccc(=O)[nH]c3=O)[C@H](OC)[C@@H]2OP(=O)(O)OC[C@H]2O[C@@H](n3ccc(=O)[nH]c3=O)[C@H](OC)[C@@H]2OP(=O)(O)OC[C@H]2O[C@@H](n3ccc(N)nc3=O)[C@H](OC)[C@@H]2OP(=O)(O)OC[C@H]2O[C@@H](n3ccc(N)nc3=O)[C@H](OC)[C@@H]2OP(=O)(O)OC[C@H]2O[C@@H](n3cnc4c(=O)[nH]c(N)nc43)[C@H](OC)[C@@H]2OP(=O)(O)OC[C@H]2O[C@@H](n3cnc4c(=O)[nH]c(N)nc43)[C@H](OC)[C@@H]2O)[C@@H](COP(=O)(O)O[C@H]2[C@@H](OC)[C@H](n3ccc(N)nc3=O)O[C@@H]2COP(=O)(O)O[C@H]2[C@@H](OC)[C@H](n3cnc4c(N)ncnc43)O[C@@H]2COP(=O)(O)O[C@H]2[C@@H](OC)[C@H](n3ccc(=O)[nH]c3=O)O[C@@H]2COP(=O)(O)O[C@H]2[C@@H](OC)[C@H](n3cnc4c(=O)[nH]c(N)nc43)O[C@@H]2CO)O[C@H]1n1ccc(N)nc1=O` here?
**A.** Its Tm is 69 °C.

**Q.** And the ΔTm (Nucleic Acid [2])?
**A.** The ΔTm was 4 °C.

**Q.** What about the Tm (Nucleic Acid [3]) of the same compound?
**A.** The Tm was 59 °C.

**Q.** And the Tm (Nucleic Acid [4])?
**A.** The Tm was 68 °C.

**Q.** What about the Tm (Nucleic Acid [5]) of the same compound?
**A.** The Tm was 57 °C.

**Q.** Which Stability [6] does the source give for `Cc1cn([C@H]2C[C@H](O)[C@@H](COP(=O)(O)O[C@H]3[C@@H](OC(=O)NCCCCN)[C@H](n4ccc(=O)[nH]c4=O)O[C@@H]3COP(=O)(O)O[C@H]3[C@@H](OC(=O)NCCCCN)[C@H](n4ccc(=O)[nH]c4=O)O[C@@H]3CO)O2)c(=O)[nH]c1=O` here?
**A.** Its Stability is “Stable”.

**Q.** With `CO[C@@H]1[C@H](OP(=O)(O)OC[C@H]2O[C@@H](n3ccc(=O)[nH]c3=O)[C@H](OC(N)=O)[C@@H]2OP(=O)(O)OC[C@H]2O[C@@H](n3ccc(=O)[nH]c3=O)[C@H](OC)[C@@H]2OP(=O)(O)OC[C@H]2O[C@@H](n3ccc(=O)[nH]c3=O)[C@H](OC(N)=O)[C@@H]2OP(=O)(O)OC[C@H]2O[C@@H](n3ccc(N)nc3=O)[C@H](OC)[C@@H]2OP(=O)(O)OC[C@H]2O[C@@H](n3ccc(N)nc3=O)[C@H](OC)[C@@H]2OP(=O)(O)OC[C@H]2O[C@@H](n3cnc4c(=O)[nH]c(N)nc43)[C@H](OC)[C@@H]2OP(=O)(O)OC[C@H]2O[C@@H](n3cnc4c(=O)[nH]c(N)nc43)[C@H](OC)[C@@H]2O)[C@@H](COP(=O)(O)O[C@H]2[C@@H](OC)[C@H](n3ccc(N)nc3=O)O[C@@H]2COP(=O)(O)O[C@H]2[C@@H](OC)[C@H](n3cnc4c(N)ncnc43)O[C@@H]2COP(=O)(O)O[C@H]2[C@@H](OC)[C@H](n3ccc(=O)[nH]c3=O)O[C@@H]2COP(=O)(O)O[C@H]2[C@@H](OC)[C@H](n3cnc4c(=O)[nH]c(N)nc43)O[C@@H]2CO)O[C@H]1n1ccc(N)nc1=O` as the compound, how does the Tm (Nucleic Acid [1]) read?
**A.** The Tm was 43 °C.

**Q.** What does the source list for `CO[C@@H]1[C@H](OP(=O)(O)OC[C@H]2O[C@@H](n3ccc(=O)[nH]c3=O)[C@H](OC)[C@@H]2OP(=O)(O)OC[C@H]2O[C@@H](n3ccc(=O)[nH]c3=O)[C@H](OC)[C@@H]2OP(=O)(O)OC[C@H]2O[C@@H](n3ccc(=O)[nH]c3=O)[C@H](OC(=O)NCCCCN)[C@@H]2OP(=O)(O)OC[C@H]2O[C@@H](n3ccc(N)nc3=O)[C@H](OC)[C@@H]2OP(=O)(O)OC[C@H]2O[C@@H](n3ccc(N)nc3=O)[C@H](OC)[C@@H]2OP(=O)(O)OC[C@H]2O[C@@H](n3cnc4c(=O)[nH]c(N)nc43)[C@H](OC)[C@@H]2OP(=O)(O)OC[C@H]2O[C@@H](n3cnc4c(=O)[nH]c(N)nc43)[C@H](OC)[C@@H]2O)[C@@H](COP(=O)(O)O[C@H]2[C@@H](OC)[C@H](n3ccc(N)nc3=O)O[C@@H]2COP(=O)(O)O[C@H]2[C@@H](OC)[C@H](n3cnc4c(N)ncnc43)O[C@@H]2COP(=O)(O)O[C@H]2[C@@H](OC(=O)NCCCCN)[C@H](n3ccc(=O)[nH]c3=O)O[C@@H]2COP(=O)(O)O[C@H]2[C@@H](OC)[C@H](n3cnc4c(=O)[nH]c(N)nc43)O[C@@H]2CO)O[C@H]1n1ccc(N)nc1=O`?
**A.** Tm (Nucleic Acid [1]): 61 °C; ΔTm (Nucleic Acid [2]): 14 °C
